Reference: ChEMBL document CHEMBL1287642, “Synthesis, antiviral activity and cytotoxicity evaluation of Schiff bases of some 2-phenyl quinazoline-4(3)H-ones” (Eur J Med Chem, 2010)
≈ marks a conversion by molar mass, not a printed value. Calls of active or inactive are those of the source. The calls are words filed in the database; no cut-off is given here.

Columns and labels:
[1] = (§1) Cytotoxicity against MDCK cells by MTS assay; assay type: cell-based, Canis lupus familiaris; details: dog, MDCK cells
Method in brief: (§2)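 In Madin Darby canine kidney cells, the 50% cytotoxic concentration was derived from cell viability measured by the colorimetric formazan-based MTS assay.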

[2] = Cytotoxicity against MDCK cells assessed as minimum concentration required to cause microscopically detectable alteration after 2 days; assay type: cell-based, Canis lupus familiaris; details: dog, read-out: Activity
Influenza B virus [3] = assay: Antiviral activity against influenza B virus infected in MDCK cells assessed as cell viability after 2 days by MTS assay; assay type: functional, organism-based
Influenza B virus [4] = assay: Antiviral activity against influenza B virus infected in MDCK cells assessed as protection against virus-induced cytopathogenicity after 2 days; assay type: functional, organism-based
Method in brief: (§3)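 Infected MDCK cells were treated. […] N.A. means not active at the highest concentration tested or at a subtoxic concentration.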

Influenza A virus [5] = assay: Antiviral activity against Influenza A virus H3N2 infected in MDCK cells assessed as protection against virus-induced cytopathogenicity at 100 ug/ml after 2 days; assay type: functional, organism-based; method in brief: as §3
[6] = Cytotoxicity against african green monkey Vero cells assessed as minimum concentration required to cause microscopically detectable alteration after 2 days; assay type: cell-based; details: chlorocebus sabaeus, read-out: Activity
Punta Toro virus [7] = assay: Antiviral activity against Punta Toro virus infected in african green monkey Vero cells assessed as inhibition of viral replication; assay type: functional, organism-based
[8] = Selectivity index, ratio of minimum concentration required to cause microscopically detectable alteration in human HEL cells to EC50 for Herpes simplex virus-1 KOS; assay type: toxicity, cell-based; details: read-out: Selectivity Index
Method in brief: (§4)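 Cytotoxicity was taken as the concentration causing a microscopically detectable change in normal cell morphology (Vero or HEL). […] The selectivity index is the first divided by the second.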

Influenza A virus [9] = assay: Antiviral activity against influenza A virus H1N1 infected in MDCK cells assessed as cell viability at 100 ug/ml after 2 days by MTS assay; assay type: functional, organism-based
[10] = Selectivity index, ratio of minimum concentration required to cause microscopically detectable alteration in green monkey Vero cells to EC50 for Sindbis virus; assay type: toxicity, cell-based; details: read-out: Selectivity Index; method in brief: as §4
Influenza A virus [11] = assay: Antiviral activity against Influenza A virus H3N2 infected in MDCK cells assessed as cell viability at 100 ug/ml after 2 days by MTS assay; assay type: functional, organism-based
Influenza B virus [12] = assay: Antiviral activity against influenza B virus infected in MDCK cells assessed as cell viability at 100 ug/ml after 2 days by MTS assay; assay type: functional, organism-based
[13] = tested on: Feline infectious peritonitis virus; assay: Antiviral activity against Feline coronavirus FIPV infected in cat CRFK cells assessed as protection against virus-induced cytopathogenicity after 2 days by MTS assay; assay type: functional, cell-based; details: Alphacoronavirus 1, CRFK, 48 h
Influenza B virus [14] = assay: Antiviral activity against influenza B virus infected in MDCK cells assessed as protection against virus-induced cytopathogenicity at 100 ug/ml after 2 days; assay type: functional, organism-based; method in brief: as §3
Sindbis virus [15] = assay: Antiviral activity against Sindbis virus infected in african green monkey Vero cells assessed as protection against virus-induced cytopathogenicity after 2 days; assay type: functional, organism-based; details: 48 h
Coxsackievirus B4 [16] = assay: Antiviral activity against Coxsackie virus B4 infected in human HeLa cells assessed as protection against virus-induced cytopathogenicity after 2 days; assay type: functional, organism-based; details: Enterovirus B, 48 h
[17] = tested on: Mammalian orthoreovirus 1; assay: Antiviral activity against Reovirus-1 infected in african green monkey Vero cells assessed as protection against virus-induced cytopathogenicity after 2 days; assay type: functional, organism-based; details: Mammalian orthoreovirus 1, Vero, 48 h
MDCK = assay: as §1; assay type: cell-based, Canis lupus familiaris; details: dog, mdck; method in brief: as §2
[18] = tested on: Vesicular stomatitis virus; assay: Antiviral activity against Vesicular stomatitis virus infected in human HeLa cells assessed as protection against virus-induced cytopathogenicity after 2 days; assay type: functional, organism-based; details: 48 h
Coxsackievirus B4 [19] = assay: Antiviral activity against Coxsackie virus B4 infected in african green monkey Vero cells assessed as inhibition of viral replication; assay type: functional, organism-based
Human respirovirus 3 = assay: Antiviral activity against Para influenza-3 virus infected in african green monkey Vero cells assessed as protection against virus-induced cytopathogenicity after 2 days; assay type: functional, organism-based; details: Human respirovirus 3, Vero, 48 h
Coxsackievirus B4 [20] = assay: Antiviral activity against Coxsackie virus B4 infected in african green monkey Vero cells assessed as protection against virus-induced cytopathogenicity after 2 days; assay type: functional, organism-based; details: Enterovirus B, 48 h
[21] = Selectivity index, ratio of minimum concentration required to cause microscopically detectable alteration in human HEL cells to EC50 for acyclovir-resistant TK deficient Vaccina virus; assay type: toxicity, cell-based; details: read-out: Selectivity Index; method in brief: as §4
[22] = tested on: Respiratory syncytial virus; assay: Antiviral activity against Respiratory syncytial virus infected in human HeLa cells assessed as protection against virus-induced cytopathogenicity after 2 days; assay type: functional, organism-based; details: 48 h
[23] = tested on: Vesicular stomatitis virus; assay: Antiviral activity against Vesicular stomatitis virus infected in human HEL cells assessed as protection against virus-induced cytopathogenicity after 2 days; assay type: functional, organism-based; details: 48 h
[24] = Cytotoxicity against human HEL cells assessed as minimum concentration required to cause microscopically detectable alteration after 2 days; assay type: cell-based; details: read-out: Activity
[25] = Selectivity index, ratio of minimum concentration required to cause microscopically detectable alteration in green monkey Vero cells to EC50 for Reovirus-1; assay type: toxicity, cell-based; details: read-out: Selectivity Index; method in brief: as §4
Human alphaherpesvirus 2 = assay: Antiviral activity against Herpes simplex virus-2 G infected in human HEL cells assessed as protection against virus-induced cytopathogenicity after 2 days; assay type: functional, organism-based; details: Human alphaherpesvirus 2, strain G, 48 h
[26] = tested on: Mammalian orthoreovirus 1; assay: Antiviral activity against Reovirus-1 infected in african green monkey Vero cells assessed as inhibition of viral replication; assay type: functional, organism-based
[27] = Selectivity index, ratio of minimum concentration required to cause microscopically detectable alteration in human HEL cells to EC50 for acyclovir-resistant TK deficient Herpes simplex virus-1 KOS; assay type: toxicity, cell-based; details: read-out: Selectivity Index; method in brief: as §4
[28] = Selectivity index, ratio of minimum concentration required to cause microscopically detectable alteration in green monkey Vero cells to EC50 for sCoxsackie virus B4; assay type: toxicity, cell-based; details: read-out: Selectivity Index; method in brief: as §4
Human alphaherpesvirus 1 [29] = assay: Antiviral activity against acyclovir-resistant TK deficient Herpes simplex virus-1 KOS infected in human HEL cells assessed as protection against virus-induced cytopathogenicity after 2 days; assay type: functional, organism-based; details: Human alphaherpesvirus 1, KOS, 48 h
Human alphaherpesvirus 1 [30] = assay: Antiviral activity against Herpes simplex virus-1 KOS infected in human HEL cells assessed as protection against virus-induced cytopathogenicity after 2 days; assay type: functional, organism-based; details: Human alphaherpesvirus 1, KOS, 48 h
[31] = Cytotoxicity against cat CRFK cells by MTS assay; assay type: cell-based, Felis catus; details: crfk
Method in brief: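 In uninfected CRFK cells, the 50% cytotoxic concentration was derived from cell viability measured by the colorimetric formazan-based MTS assay.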

Sindbis virus [32] = assay: Antiviral activity against Sindbis virus infected in african green monkey Vero cells assessed as inhibition of viral replication; assay type: functional, organism-based
Punta Toro virus [33] = assay: Antiviral activity against Punta Toro virus infected in african green monkey Vero cells assessed as protection against virus-induced cytopathogenicity after 2 days; assay type: functional, organism-based; details: 48 h
[34] = Cytotoxicity against human HeLa cells assessed as minimum concentration required to cause microscopically detectable alteration after 2 days; assay type: cell-based; details: read-out: Activity
[35] = Selectivity index, ratio of minimum concentration required to cause microscopically detectable alteration in human HEL cells to EC50 for Herpes simplex virus-2 G; assay type: toxicity, cell-based; details: read-out: Selectivity Index; method in brief: as §4
[36] = Selectivity index, ratio of minimum concentration required to cause microscopically detectable alteration in green monkey Vero cells to EC50 for Punta Toro virus; assay type: toxicity, cell-based; details: read-out: Selectivity Index; method in brief: as §4
Influenza A virus [37] = assay: Antiviral activity against influenza A virus H1N1 infected in MDCK cells assessed as protection against virus-induced cytopathogenicity at 100 ug/ml after 2 days; assay type: functional, organism-based; method in brief: as §3
Felid alphaherpesvirus 1 = assay: Antiviral activity against Feline herpes virus infected in cat CRFK cells assessed as protection against virus-induced cytopathogenicity after 2 days by MTS assay; assay type: functional, organism-based; details: Felid alphaherpesvirus 1, CRFK, 48 h

**Q.** Which results are given for NC12CC3CC(CC(C3)C1)C2 [AMANTADINE]?
**A.** CC50 [1]: > 1000 µg/mL; MCC at 48 h [2]: > 1000 µg/mL; EC50 (Influenza B virus [3]): Not Active; EC50 (Influenza B virus [4]): Not Active

**Q.** For O=c1c2ccccc2nc(-c2ccccc2)n1/N=C/c1ccccc1O, which EC50 (Influenza A virus [5]) is on record?
**A.** Its EC50 is “Not Active”.

**Q.** And the MCC at 48 h [6]?
**A.** The MCC at 48 h was 100 µg/mL.

**Q.** What about the inhibition (Punta Toro virus [7]) of the same molecule?
**A.** The inhibition was “Active”.

**Q.** And the selectivity ratio [8]?
**A.** Its selectivity ratio is 100.

**Q.** What about the EC50 (Influenza A virus [9]) of the same molecule?
**A.** Its EC50 is “Not Active”.

**Q.** And the selectivity ratio [10]?
**A.** The selectivity ratio was 20.

**Q.** What about the EC50 (Influenza A virus [11]) of the same molecule?
**A.** The EC50 was “Not Active”.

**Q.** And the EC50 (Influenza B virus [12])?
**A.** The EC50 was “Not Active”.

**Q.** What about the EC50 [13] of the same molecule?
**A.** Its EC50 is greater than 4 µg/mL.

**Q.** And the EC50 (Influenza B virus [14])?
**A.** Its EC50 is “Not Active”.

**Q.** And the EC50 (Sindbis virus [15])?
**A.** Its EC50 is 5 µg/mL (≈ 14.6 µM).

**Q.** And the EC50 (Coxsackievirus B4 [16])?
**A.** The EC50 was greater than 0.8 µg/mL.

**Q.** What about the EC50 [17] of the same molecule?
**A.** Its EC50 is 10 µg/mL (≈ 29.3 µM).

**Q.** What about the CC50 (MDCK) of the same molecule?
**A.** The CC50 was 2.6 µg/mL (≈ 7.62 µM).

**Q.** What about the EC50 [18] of the same molecule?
**A.** The EC50 was greater than 0.8 µg/mL.

**Q.** And the inhibition (Coxsackievirus B4 [19])?
**A.** Its inhibition is “Active”.

**Q.** And the EC50 (Human respirovirus 3)?
**A.** The EC50 was greater than 20 µg/mL.

**Q.** What about the EC50 (Coxsackievirus B4 [20]) of the same molecule?
**A.** The EC50 was 10 µg/mL (≈ 29.3 µM).

**Q.** And the selectivity ratio [21]?
**A.** The selectivity ratio was 125.

**Q.** And the EC50 [22]?
**A.** The EC50 was greater than 0.8 µg/mL.

**Q.** And the EC50 [23]?
**A.** Its EC50 is 15 µg/mL (≈ 43.9 µM).

**Q.** And the MCC at 48 h [24]?
**A.** Its MCC at 48 h is 100 µg/mL.

**Q.** And the selectivity ratio [25]?
**A.** The selectivity ratio was 10.

**Q.** What about the MCC at 48 h [2] of the same molecule?
**A.** The MCC at 48 h was no less than 0.8 µg/mL.

**Q.** And the EC50 (Human alphaherpesvirus 2)?
**A.** Its EC50 is 1 µg/mL (≈ 2.93 µM).

**Q.** And the inhibition [26]?
**A.** The inhibition was “Active”.

**Q.** And the selectivity ratio [27]?
**A.** The selectivity ratio was 100.

**Q.** And the selectivity ratio [28]?
**A.** Its selectivity ratio is 10.

**Q.** And the EC50 (Human alphaherpesvirus 1 [29])?
**A.** The EC50 was 1 µg/mL (≈ 2.93 µM).

**Q.** What about the EC50 (Human alphaherpesvirus 1 [30]) of the same molecule?
**A.** The EC50 was 1 µg/mL (≈ 2.93 µM).

**Q.** And the CC50 [31]?
**A.** The CC50 was 11.2 µg/mL (≈ 32.8 µM).

**Q.** And the inhibition (Sindbis virus [32])?
**A.** The inhibition was “Active”.

**Q.** What about the EC50 (Punta Toro virus [33]) of the same molecule?
**A.** Its EC50 is 3 µg/mL (≈ 8.79 µM).

**Q.** What about the MCC at 48 h [34] of the same molecule?
**A.** Its MCC at 48 h is 4 µg/mL.

**Q.** And the selectivity ratio [35]?
**A.** Its selectivity ratio is 100.

**Q.** What about the selectivity ratio [36] of the same molecule?
**A.** The selectivity ratio was 33.

**Q.** What about the EC50 (Influenza A virus [37]) of the same molecule?
**A.** Its EC50 is “Not Active”.

**Q.** And the EC50 (Felid alphaherpesvirus 1)?
**A.** Its EC50 is greater than 4 µg/mL.
